Reference: ChEMBL document CHEMBL3244054, “Kojic amine--a novel gamma-aminobutyric acid analogue” (J Med Chem, 1979)
The source made the active and inactive calls. The rule behind the calls is not given here.

What was measured:
Felis catus [1] = assay: Skeletal muscle relaxant activity in po dosed chronic spinal mongrel cat assessed as reduction of flexor spasm administered every 15 mins interval; format: functional
How it was run: (§1)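 Test agent dissolved in normal saline and given to chronic spinal animals intravenously or by oral gavage as cumulative doses at 15-min intervals. The flexor reflex response was compared against predrug control responses. ED70 is the cumulative dose that reduced the flexor reflex by 70% or more.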

[2] = Dissociation constant, pKa of the compound; format: physicochemical
Rattus norvegicus [3] = assay: Skeletal muscle relaxant activity in iv dosed chronic spinal Sprague-Dawley rat assessed as reduction of flexor spasm administered every 15 mins interval; format: functional; conditions: 0.25 h; how it was run: as §1
Mus musculus [4] = assay: Anticonvulsant activity in po dosed Swiss mouse assessed as reduction of 3-mercaptopropionic acid-induced tonic extensor-seizures within 3 to 7 mins; format: functional
How it was run: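 Robidoux Swiss male mice, 18–22 g. Test substances in saline given orally 30 min before ip 3-mercaptopropionic acid at 25 mg/kg, which induces tonic-extensor seizures within 3–7 min in 90–100% of mice. ED50 is the dose preventing tonic-extensor seizures in 50% of animals, by regression analysis over at least three doses with ten mice per dose level.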

Felis catus [5] = assay: Skeletal muscle relaxant activity in chronic spinal mongrel cat assessed as reduction of flexor spasm up to 7.5 mg/kg, iv administered every 15 mins interval; format: functional, organism-based; parameters: dose 7.5 mg/kg
How it was run: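 Chronic spinal cat preparation. Test substances in normal saline were given iv in cumulative doses at 15-min intervals, and the flexor reflex response was recorded against predrug control responses. ED70 is the cumulative dose reducing the flexor reflex response by 70% or more.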

Felis catus [6] = assay: Skeletal muscle relaxant activity in chronic spinal mongrel cat assessed as reduction of flexor spasm up to 16 mg/kg, iv administered every 15 mins interval; format: functional, organism-based; parameters: dose 16 mg/kg; how it was run: as §1
Felis catus [7] = assay: Skeletal muscle relaxant activity in iv dosed chronic spinal mongrel cat assessed as reduction of flexor spasm administered every 15 mins interval; format: functional; conditions: 0.25 h; how it was run: as §1
Mus musculus [8] = assay: Toxicity in Swiss mouse at 128 mg/kg, po; format: organism-based; parameters: dose 128 mg/kg, route oral; conditions: in vivo
Rattus norvegicus [9] = assay: Toxicity in iv dosed chronic spinal Sprague-Dawley rat assessed as lethality at cumulative dose of 16 mg/kg, iv; format: organism-based; parameters: dose 16 mg/kg, route intravenous; conditions: in vivo
Mus musculus [10] = assay: Toxicity in Swiss mouse at 8 mg/kg, po; format: organism-based; parameters: dose 8 mg/kg, route oral; conditions: in vivo

CN(C)Cc1cc(=O)c(O)co1
ED70 (Felis catus [1]): inactive

NCCCC(=O)NCc1cc(=O)c(O)co1
ED70 (Felis catus [1]): inactive

NC(Cl)c1cc(=O)c(O)co1 (stereo not given)
ED70 (Felis catus [1]): inactive

O=c1cc(CNCc2ccccc2)occ1O
ED70 (Felis catus [1]): inactive

CNCc1cc(=O)c(O)co1
ED70 (Felis catus [1]): inactive

Cn1cc(O)c(=O)cc1CN
ED70 (Felis catus [1]): inactive

O=c1cc(CO)occ1O [KOJIC ACID]
pKa [2]: 7.95

CC(=O)NCc1cc(=O)c(O)co1
ED70 (Felis catus [1]): inactive

NCCC(=O)NCc1cc(=O)c(O)co1
ED70 (Felis catus [1]): inactive

NCc1cc(O)no1 [MUSCIMOL]
ED70 (Rattus norvegicus [3]): 16 mg/kg
ED50 (Mus musculus [4]): 1.34 mg/kg
Activity (Felis catus [5]): inactive

NCCCc1cc(=O)c(O)co1
Activity (Felis catus [6]): inactive

NCCc1cc(=O)c(O)co1
ED70 (Felis catus [1]): inactive

NCc1cc(=O)c(O)c[nH]1
ED70 (Felis catus [1]): inactive

CC(N)C(=O)NCc1cc(=O)c(O)co1 (stereo not given)
ED70 (Rattus norvegicus [3]): 8 mg/kg
ED70 (Felis catus [7]): 12 mg/kg

NCC(=O)NCc1cc(=O)c(O)co1
ED70 (Rattus norvegicus [3]): 8 mg/kg
ED70 (Felis catus [7]): 12 mg/kg

NCCCC(=O)O [GAMMA-AMINOBUTYRIC ACID]
pKa [2]: 4.04

NCc1cc(=O)c(O)co1
Activity (Mus musculus [8]): Non-toxic
pKa [2]: 6.6
ED70 (Rattus norvegicus [3]): 8 mg/kg
ED50 (Mus musculus [4]): 15 mg/kg
ED70 (Felis catus [7]): 2.2 mg/kg
ED70 (Felis catus [1]; 0.25 h): 4 mg/kg

CC(N)c1cc(=O)c(O)co1 (stereo not given)
ED70 (Felis catus [1]): inactive

NCc1cc(=O)[nH]o1 [MUSCIMOL]
pKa [2]: 4.78
Activity (Rattus norvegicus [9]): Toxic
Activity (Mus musculus [10]): Toxic
